Source: PubChem BioAssay
PolyA inh = blocks polyadenylation in yeast reporter cells | S. cerevisiae SKY197-pL101 polyadenylation reporter, beta-gal luminescence; efflux-impaired pdr1/pdr3 knockout yeast; score 100 = 6 SD above DMSO | activity score, % at 12 µM | 300,000 tested, 0.02% active | AID 1875;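 active = lowest replicate activity score at least 50, where 100 means six control SD above control mean; inconclusive = lowest score under 50 but half or more replicates reach 50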;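 also: yeast exposed to compound for 9 h at 30 °C; higher score means more reporter readthrough which indicates perturbed polyadenylation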
GSK3B inh = blocks human GSK3beta kinase activity; P49841; GST-GSK3beta kinase, ADP-Glo luminescence, 60 min; stronger effect = lower value; activity score (negative = inhibition), % at 10 µM; 300,000 tested, 0.038% active;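 active = more than half of replicate wells score below -50%, meaning over 50% inhibition versus plate controls; inconclusive = some replicates but at most half score below -50%; inactive = no replicate scores below -50%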
Target sequence (P49841 whole entry, looked up): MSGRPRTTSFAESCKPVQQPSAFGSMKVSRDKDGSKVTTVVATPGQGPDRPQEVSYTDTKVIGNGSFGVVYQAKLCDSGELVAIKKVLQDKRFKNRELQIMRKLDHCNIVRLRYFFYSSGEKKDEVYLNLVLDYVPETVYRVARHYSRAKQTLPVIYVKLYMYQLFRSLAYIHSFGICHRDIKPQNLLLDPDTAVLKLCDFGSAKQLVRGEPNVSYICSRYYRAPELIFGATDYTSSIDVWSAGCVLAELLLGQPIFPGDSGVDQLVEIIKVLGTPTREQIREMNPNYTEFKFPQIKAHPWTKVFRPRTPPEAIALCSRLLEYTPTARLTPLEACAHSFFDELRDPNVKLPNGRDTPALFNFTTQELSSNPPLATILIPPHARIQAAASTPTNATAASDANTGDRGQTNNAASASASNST
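Test system: GST-fused GSK3beta enzyme, cell-free | Quantity: 1.6 ng GST-GSK3beta enzyme per well | Reagent: 25 µM ATP with peptide substrate | Schedule: 60 min enzyme reaction, room temperature | Signal: Luminescent ADP-Glo measurement of ADP formed | Read-out basis: Score relative to plate controls | Control set: DMSO and 20 µM GW8510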
GSK3 alpha inh = blocks human GSK-3 alpha kinase. P49840. ADP-Glo luminescence, 60 min. inhibition, % at 10 µM. 320,000 tested, 0.1% active. AID 2650;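 active = more than half of replicates show inhibition above 20%; inconclusive = some but at most half of replicates above 20% inhibition; inactive = no replicate shows inhibition above 20%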;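 also: GST-tagged GSK-3 alpha with peptide substrate and 25 µM ATP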
STK33 inh = blocks human STK33 kinase activity | purified STK33, MBP phosphorylation, ADP-Glo luminescence | 320,000 tested, 0.073% active | AID 2661 | Q9BYT3 | inhibition, % at 10 µM;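 active = inhibition at or above 25%, using the most active replicate where run in duplicate; inactive = inhibition below 25%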
Efflux pump mplx = blocks antifungal efflux pumps in multiplex yeast assay; inhibition, % at 10 µM; 330,000 tested, 0.44% active; S. cerevisiae Candida pump triplex, Nile Red efflux;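 active = plate passing quality check with inhibition over a set limit, or well fluorescence over plate mean plus 4 SD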;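 also: Nile Red retained in pooled yeast measured as flow cytometry median fluorescence; higher means more Nile Red kept so more efflux inhibition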
Cmpd fluor yeast = compound fluorescence in yeast efflux pump counter-screen | shares compounds with Efflux pump mplx | S. cerevisiae AD/pABC3, flow cytometry | fluorescence ratio to DMSO, % at 10 µM | 1,700 tested, 4% active | AID 588517;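 active = fluorescence ratio to DMSO above its plate's cutoff, the plate mean ratio plus 5 SD, cut at about 210% in these data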;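 also: unstained yeast with no Nile Red so the signal is compound autofluorescence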
CaMdr1 efflux inh = inhibitors of Candida albicans Mdr1 efflux pump; shares compounds with Efflux pump mplx; S. cerevisiae AD/CaMDR1, Nile Red efflux, flow cytometry; inhibition, % at 10 µM; 1,700 tested, 1% active; AID 588518; in the data active = inhibition above about 26%;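 also: higher means more Nile Red retained so more efflux inhibition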
Cdr2 pump inh = blocks the Candida albicans Cdr2 efflux pump in yeast | S. cerevisiae AD/CaCDR2, Nile Red retention, flow cytometry | shares compounds with Efflux pump mplx | Nile Red retention ratio vs DMSO, % at 10 µM | 1,700 tested, 4% active; in the data active = Nile Red retention ratio vs DMSO above about 190%;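 also: higher ratio means more blocking of Cdr2 efflux of the dye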
CaCdr1 efflux inh = Candida Cdr1 efflux pump inhibition; shares compounds with Efflux pump mplx; S. cerevisiae AD/CaCDR1, Nile Red efflux, flow cytometry; inhibition, % at 10 µM; 1,700 tested, 1% active; AID 588522;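 active = inhibition above the screen-wide mean plus twice its standard deviation, cut at about 32% in these data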
Hits are given with their value; i = inactive; ? = inconclusive; nt = no result shown. Rows were chosen to be rich in hits. Some 0.6% of all compounds tested hit in one or more screens of this group.

SMILES	PolyA inh	GSK3B inh	GSK3 alpha inh	STK33 inh	Efflux pump mplx	Cmpd fluor yeast	CaMdr1 efflux inh	Cdr2 pump inh	CaCdr1 efflux inh
Cc1c(C(=O)N/N=C/c2c(O)ccc3ccccc23)nnn1-c1nonc1N	i	i	i	i	1.0	i	i	i	i
O=C(c1cc2nc(-c3cccs3)cc(C(F)(F)F)n2n1)N1CCCc2ccccc21	i	i	i	i	0.7	i	i	i	i
COc1ccc(NC(=O)CSc2nc3c(c(=O)n2-c2ccccc2OC)SCC3)cc1	i	i	i	i	1.1	i	i	i	i
CCC1Nc2ncnc(N3CCN(c4ccccc4)CC3)c2N(Cc2ccccc2)C1=O (stereo not drawn)	nt	nt	i	i	i	i	i	i	i
Cc1occc1C(=O)NCc1cccc(CNC(=O)c2ccoc2C)c1	i	i	i	i	0.3	i	i	i	i
COc1ccc(CNCCC(c2ccc(F)cc2)c2ccc(OC)cc2)cc1 (stereo not drawn)	i	i	i	i	10.2	i	i	i	i
COc1cc(OC)c(OC)cc1/C=N/NC(=O)C[n+]1ccccc1	i	i	i	i	7.6	i	i	i	i
CCOc1ccc(NC(=O)C2CCN(S(=O)(=O)CC)CC2)cc1	i	i	i	i	i	nt	nt	nt	nt
CCCCc1nnc(NC(=O)COc2ccc3c(C)cc(=O)oc3c2)s1	i	i	i	i	i	i	i	i	i
Cc1ccc2nc(SCC(=O)N3c4ccccc4CC3C)c(C)cc2c1 (stereo not drawn)	i	i	i	i	112.2	i	i	i	i
CC(=O)c1ccc(NC(=O)c2ccc(NC(=O)c3ccco3)cc2)cc1	i	i	i	i	6.2	i	i	i	i
N#C/C(=C(/O)C(Cl)c1ccccc1)c1nc2ccccc2s1 (stereo not drawn)	i	i	i	i	i	nt	nt	nt	nt
Cc1ccc(C)c(NC(=O)CCC(=O)N/N=C/c2cc([N+](=O)[O-])ccc2O)c1	i	i	i	i	1.4	i	i	i	i
CCOc1ccc2oc(C(=O)OCC(=O)N3CC(C)OC(C)C3)c(C)c2c1 (stereo not drawn)	nt	nt	i	i	i	nt	nt	nt	nt
O=C(O)CC(NCc1ccco1)C(=O)OCCc1ccccc1 (stereo not drawn)	i	i	i	i	i	nt	nt	nt	nt
O=C(/C=C/c1ccccc1Cl)NCCc1ccccc1	i	i	i	i	3.3	i	i	i	i
C=CCN1C(=O)C(CC(=O)NCC)SC1=Nc1cc(Cl)ccc1Cl (stereo not drawn)	i	i	i	i	i	nt	nt	nt	nt
Cc1ccc(-c2csc(/C(C#N)=C/Nc3ccccc3SC(F)(F)F)n2)c(C)c1	i	i	i	i	0.5	i	i	i	i
COc1cccc(NC(=O)c2ccc3c(c2)CCCC3)c1	i	i	i	i	51.5	i	i	i	i
O=C(COC(=O)c1ccccn1)c1cccc(Br)c1	i	i	i	i	i	nt	nt	nt	nt
CC(=O)c1c(N2CCOCC2)[nH]c(-c2ccccc2)nc1=S	i	i	i	i	i	i	i	i	i
O=[N+]([O-])c1ccc(N2N=C(c3ccco3)CC2c2ccccc2)cc1 (stereo not drawn)	i	i	i	i	0.5	i	i	i	i
CCOc1ccc(Oc2ccccc2NS(=O)(=O)c2ccc(CCC(=O)O)cc2)cc1	nt	nt	i	i	i	nt	nt	nt	nt
COC(=O)Cn1c(CN2CCOCC2)nc2c1c(=O)[nH]c(=O)n2C	i	i	i	i	1.2	i	i	i	i
O=[N+]([O-])c1ccc(/C=N/Nc2ccccn2)cc1	i	i	i	i	i	nt	nt	nt	nt
CCOC(=O)c1cccc(NC(=O)c2ccc(NC(=O)c3ccco3)cc2)c1	i	i	i	i	i	i	i	i	i
CC(=O)c1c(C)[nH]c(-c2ccccc2)c1C	i	i	i	i	8.0	i	i	i	i
CC(C)Cn1c(N)c(C(=O)COC(=O)c2cnc(Cl)c(Cl)c2)c(=O)n(C)c1=O	i	i	i	i	i	nt	nt	nt	nt
